This is a sample that favours compounds with a hit; in the whole collection about 3.5% have one here.
MrgX1 ag: agonists of human MrgX1 receptor, primary screen, HEK293 cells, Fluo-4 calcium flux; Mas-related G-protein coupled receptor member X1 (Homo sapiens), Q96LB2; Fluo-4 calcium fluorescence, agonist mode; stronger effect = higher value; B-score at 10 µM; hit rate 0.44% among 310,000;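 active = calcium response B-score plate-corrected fluorescence ratio at least 3 library SD, with starting fluorescence B-score inside 5 SD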
Target sequence (Q96LB2 whole entry, looked up): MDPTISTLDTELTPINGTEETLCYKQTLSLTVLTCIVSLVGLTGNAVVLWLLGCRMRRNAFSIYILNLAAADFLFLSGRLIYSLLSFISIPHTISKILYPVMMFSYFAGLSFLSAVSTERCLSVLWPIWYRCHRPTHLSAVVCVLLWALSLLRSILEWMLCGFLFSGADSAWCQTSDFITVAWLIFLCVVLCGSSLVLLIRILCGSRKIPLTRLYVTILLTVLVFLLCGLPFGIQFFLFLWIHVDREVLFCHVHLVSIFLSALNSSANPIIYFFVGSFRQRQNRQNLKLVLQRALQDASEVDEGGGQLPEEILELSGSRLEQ
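Material: MrgX1-expressing HEK293 cells; input: 15,000 cells per well; doses: test compound given as first of three sequential additions; schedule: overnight plating before 1 h dye loading; technique: Fluo-4 NW calcium-flux fluorescence, kinetic read; evaluation: baseline-normalised fluorescence change ratio, B-scored; control set: plate-wise positive and negative controls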
RGS4 inh: RGS4 inhibitors, primary screen, cell-based, HEK293 M3R inducible RGS4, calcium flux; Fluo-4 calcium flux; stronger effect = higher value; triggered by carbachol at its EC20; B-score at 10 µM; hit rate 0.45% among 310,000;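 active = B-score, a plate-corrected calcium signal, over three deviations above library mean, with baseline fluorescence within five deviations of library mean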;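 also: RGS4 expression induced by doxycycline in cells with stable M3 receptor; B-score is computed from the integrated fluorescence ratio over baseline after carbachol; higher B-score means a larger calcium signal and so more RGS4 inhibition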
Target sequence (P49798 whole entry, looked up): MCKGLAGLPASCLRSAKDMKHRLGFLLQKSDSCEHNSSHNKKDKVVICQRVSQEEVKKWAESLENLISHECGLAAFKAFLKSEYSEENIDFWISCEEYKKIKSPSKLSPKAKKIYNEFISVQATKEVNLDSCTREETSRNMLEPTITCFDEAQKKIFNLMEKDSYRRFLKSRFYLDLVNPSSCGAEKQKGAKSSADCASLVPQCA
RGS4 act: RGS4 potentiators or activators, primary screen, cell-based, HEK293 M3R inducible RGS4, calcium flux. carbachol calcium flux Fluo4; stronger effect = lower value. B-score at 10 µM. hit rate 0.92% among 310,000. AID 463111, 2010;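 active = B-score of the integrated calcium signal more than 4 SD below the library mean, with starting fluorescence not abnormally high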;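 also: negative B-score means reduced calcium response which marks RGS4 activation or potentiation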
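Also added: carbachol at ECmax as muscarinic agonist stimulus; Assay system: HEK293 cells with stable M3R and inducible RGS4; Timing: overnight RGS4 induction, 30 min dye load 37 °C, 20 min compound RT; Measured by: Fluo4-AM (2 µM) calcium-flux fluorescence, kinetic read.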
MrgX1 PAM: positive allosteric modulators of MrgX1, primary screen, HEK293 cells, Fluo-4 calcium flux; B-score at 10 µM; AID 588675, 2011; hit rate 0.63% among 310,000; FDSS; stronger effect = higher value;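 active = plate-corrected calcium response at least 3 library SD above typical, normal starting fluorescence, not activating the receptor alone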;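 also: compound read alongside a low EC10 to EC30 dose of BAM8-22 agonist; peak minus trough fluorescence over baseline measured at the second addition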
MrgX1 antag: antagonists of human MrgX1 receptor, primary screen, HEK293 cells, Fluo-4 calcium flux; BAM8-22 antagonism; stronger effect = lower value; B-score at 10 µM; hit rate 1.3% among 310,000;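 active = calcium-response B-score plate-corrected more than 3 library SD below zero, starting fluorescence within 5 deviations, no agonist response on first addition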;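 also: peak minus trough fluorescence over baseline after final BAM8-22 challenge near maximal dose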
MrgX1 ant reconf: MrgX1 receptor antagonists, duplicate retest, confirmation, HEK293 cells, Fluo-4 calcium flux. shares compounds with MrgX1 antag. BAM8-22 calcium flux; stronger effect = lower value. remaining BAM8-22 calcium response % of control (stronger effect = lower value), % at 10 µM. hit rate 19% among 2,300;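 active = remaining agonist calcium response no higher than 100% minus 3 SD of agonist-only control wells, with starting fluorescence near control levels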;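 also: agonist BAM8-22 given at a near maximal EC90 to ECmax level; peak minus minimum fluorescence divided by baseline after agonist addition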
HEK293 Ca flux: nonspecific calcium signal in parental HEK293, confirmation, counter-screen for MrgX1 antagonist project, parental HEK293 cells, Fluo-4 calcium flux; shares compounds with MrgX1 antag; Fluo-4 calcium fluorescence, FDSS; fluorescence ratio F(max-min)/F0 at 10 µM; AID 624111, 2012; hit rate 2% among 4,000;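 active = duplicate-averaged calcium fluorescence ratio at least three times the standard deviation of buffer wells, a nonspecific response in parental cells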
HEK293 Ca counter: calcium response in parental HEK293 cells, primary screen, counter-screen for MrgX1 allosteric activator project, cell-based, Fluo-4 calcium flux, duplicate; Fluo-4 fluorescence ratio; stronger effect = higher value; shares compounds with MrgX1 antag; fluorescence ratio F(max-min)/F0 at 10 µM; hit rate 0.4% among 4,000;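 active = calcium fluorescence ratio, averaged over duplicates, at least 3 SD of the buffer-well ratio, meaning a nonspecific response in receptor-free cells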;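 also: untransfected parental HEK293 lacking MrgX1 used as counterscreen for MrgX1 allosteric activators; fluorescence change taken during the second addition on a kinetic imager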
HEK293 Ca cntr2: calcium response in parental HEK293 cells, primary screen, counter-screen for MrgX1 agonist project, cell-based, Fluo-4 calcium flux, duplicate, agonist mode; shares compounds with MrgX1 antag; Fluo-4 calcium fluorescence (FDSS); stronger effect = higher value; fluorescence ratio F(max-min)/F0 at 10 µM; hit rate 8.7% among 4,000;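 active = calcium fluorescence ratio at least three times the spread of buffer wells, meaning a non-specific response in parental cells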
A number is an active result.

Screening Cn1nc(N)c2c(-c3ccc(Cl)cc3)c(C#N)c(N)nc21 returned MrgX1 ag inactive, RGS4 inh inactive, RGS4 act inactive, MrgX1 PAM inactive, MrgX1 antag -4.7, MrgX1 ant reconf inactive, HEK293 Ca flux inactive, HEK293 Ca counter inactive and HEK293 Ca cntr2 inactive.
For COc1ccc(CCNC(=O)CC(Cc2ccc(C)cc2)C(=O)O)cc1OC (stereo not given) the results were MrgX1 ag inactive, RGS4 inh inactive, RGS4 act inactive, MrgX1 PAM inactive and MrgX1 antag inactive.
For CCC(C)NS(=O)(=O)c1ccc(NS(=O)(=O)c2ccc(F)cc2)cc1 (stereo not given) the results were MrgX1 ag inactive, RGS4 inh inactive, RGS4 act inactive, MrgX1 PAM inactive and MrgX1 antag inactive.
Oc1ccc(-c2csc(-c3cccnc3)n2)cc1O was read as MrgX1 ag inactive, RGS4 inh inactive, RGS4 act inactive, MrgX1 PAM inactive and MrgX1 antag inactive.
Screening Cc1c(C(=O)O)[nH]c2c1C(=O)CC(c1ccc(Cl)cc1)C2 (stereo not given) returned MrgX1 ag inactive, RGS4 inh inactive, RGS4 act inactive, MrgX1 PAM inactive, MrgX1 antag -4.5, MrgX1 ant reconf inactive, HEK293 Ca flux inactive, HEK293 Ca counter inactive and HEK293 Ca cntr2 inactive.
Screening O=C(CSC1=NS(=O)(=O)c2cc(Cl)ccc2N1)Nc1ccccc1C(F)(F)F returned MrgX1 ag inactive, RGS4 inh inactive, RGS4 act inactive, MrgX1 PAM inactive, MrgX1 antag -10, MrgX1 ant reconf inactive, HEK293 Ca flux inactive, HEK293 Ca counter inactive and HEK293 Ca cntr2 inactive.
For Cc1cc2cc3c(cc2nc1SCc1ccccn1)OCCO3 the results were MrgX1 ag inactive, RGS4 inh inactive, RGS4 act inactive, MrgX1 PAM inactive, MrgX1 antag -6.5, MrgX1 ant reconf inactive, HEK293 Ca flux inactive, HEK293 Ca counter inactive and HEK293 Ca cntr2 inactive.
CCOC(=O)Nc1ccc2c(c1)N(C(=O)CCN1CCN(C)CC1)c1ccccc1S2 was read as MrgX1 ag inactive, RGS4 inh inactive, RGS4 act inactive, MrgX1 PAM inactive and MrgX1 antag inactive.
Cc1ccc(C(=O)Nc2nnc(NC(=S)Nc3ccccc3)s2)cc1 was read as MrgX1 ag inactive, RGS4 inh inactive, RGS4 act inactive, MrgX1 PAM inactive and MrgX1 antag inactive.
Screening CCc1ccc(NC(=O)Cc2ccc(NC3=NC4CS(=O)(=O)CC4S3)cc2)cc1 (stereo not given) returned MrgX1 ag inactive, RGS4 inh inactive, RGS4 act inactive, MrgX1 PAM inactive, MrgX1 antag -6.1, MrgX1 ant reconf inactive, HEK293 Ca flux inactive, HEK293 Ca counter inactive and HEK293 Ca cntr2 inactive.
Screening CC(C)(CNC(=O)c1cc2ccccc2o1)N1CCOCC1 returned MrgX1 ag inactive, RGS4 inh inactive, RGS4 act inactive, MrgX1 PAM inactive, MrgX1 antag -4.5, MrgX1 ant reconf inactive, HEK293 Ca flux inactive, HEK293 Ca counter inactive and HEK293 Ca cntr2 inactive.

Source: PubChem
